The source made the active and inactive calls. The calls are words filed in the database; no cut-off is given here.
Tests used:
[1] = system: Plasmodium falciparum; assay: Antiplasmodial activity against multidrug-resistant Plasmodium falciparum K1 infected in human erythrocytes assessed as reduction in parasite growth incubated for 72 hrs by SYBR green I fluorescence based assay; assay type: functional, organism-based; conditions: K1, Erythrocyte
[2] = Selectivity index, ratio of CC50 for cytotoxicity against human HepG2 cells to EC50 for antiplasmodial activity against multidrug-resistant Plasmodium falciparum K1 infected in human erythrocytes; assay type: toxicity, cell-based; conditions: read-out: Ratio CC50/EC50
[3] = Cytotoxicity against human HepG2 cells assessed as reduction in cell viability measured after 72 hrs by MTT assay; assay type: cell-based
Procedure, shortened: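 HepG2 in MEM with 10% FBS, 5×10³ cells/well; 24 h attachment, then serial dilutions (DMSO <0.5% final) for 72 h at 37 °C, wells checked for precipitate. MTT 0.5 mg/mL for 2 h, formazan in DMSO, A570 with 630 nm reference. Viability versus untreated; doxorubicin positive control; CC50 from dose-response curve, triplicates, mean of three independent experiments.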

[4] = Aqueous solubility of the compound; assay type: physicochemical; conditions: buffer
[5] = system: Plasmodium falciparum; assay: Inhibition of apicoplast development in hepatic stage of Plasmodium falciparum NF135 infected in human hepatocytes assessed as condensation of apicoplast protein ACP signal incubated for 3 hrs with daily replacement of fresh medium containing compound until day 6 post infection by confocal microscopy; assay type: functional, organism-based; conditions: time 6.0 day
Procedure, shortened: (§1)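 Primary human hepatocytes infected with NF135 sporozoites (30,000/well), drug present from infection, washed at 3 h and renewed daily until fixing at day 6 (4% PFA). Apicoplast stained with anti-ACP antibody, parasites with anti-HSP70, DNA with DAPI, imaged by confocal microscopy. 100 parasites scored as normal or partially/completely altered apicoplast, given as percentage distribution.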

[6] = Genotoxicity in human HepG2 cells assessed as induction of DNA strand breaks at 5.6 uM measured after 2 to 72 hrs by alkali comet assay; assay type: cell-based; conditions: hepg2, 5.6 µM, time 2-72 hrs
Procedure, shortened: (§2)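 HepG2 (passage 11-15, EMEM with 10% FBS) exposed to 5.6 or 28 μM for 2 h or 72 h; vehicle 0.5% DMSO; 1 mM MMS 2 h positive control. Alkaline comet: lysis pH 10 at 4 °C 1 h, unwinding 40 min at pH >13, electrophoresis 1 V/cm 20 min. DAPI staining, % tail DNA; median of 50 comets per duplicate gel, mean of three experiments ±SD.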

[7] = system: Plasmodium falciparum; assay: Antiplasmodial activity against Plasmodium falciparum NF135 sporozoites infected in human hepatocytes assessed as reduction in parasite size without affecting parasite number incubated for 3 hrs with daily replacement of fresh medium containing compound until day 6 post infection by fluorescence microscopic analysis; assay type: functional, organism-based; conditions: Hepatocyte, time 6.0 day
Procedure, shortened: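 Cryopreserved primary human hepatocytes seeded at 80,000/well on collagen I in supplemented William's E, then infected with 30,000 NF135 sporozoites/well from A. stephensi salivary glands. Plates centrifuged 10 min, serial drug dilutions added at infection, washed at 3 h, drug medium renewed daily. Fixed day 6 in 4% PFA, EEFs stained with anti-HSP70 plus DAPI, counted by fluorescence microscopy or high-content imaging.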

[8] = Cytotoxicity against African green monkey Vero cells assessed as reduction in cell viability measured after 48 hrs by MTT assay; assay type: cell-based; conditions: chlorocebus sabaeus
Procedure, shortened: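 Vero cells in MEM with 10% FBS; 5×10³ cells/well, 24 h attachment, then compound dilutions (DMSO <0.5% final) for 48 h at 37 °C. Precipitate check, MTT 0.5 mg/mL 2 h, DMSO solubilization, A570/630. Viability relative to untreated; doxorubicin control; CC50 from dose-response, triplicates, mean of three independent experiments.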

[9] = system: Plasmodium falciparum; assay: Antiplasmodial activity against Plasmodium falciparum 3D7 assessed as reduction in parasite development by measuring defect in parasite replication at 0.3 uM measured after 48 hrs by DAPI/TPT staining based epifluorescence microscopic analysis; assay type: functional, organism-based
Procedure, shortened: (§3)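 Sorbitol-synchronized (5%) 3D7 blood-stage cultures expressing HA-tagged TPT, grown in RPMI-HEPES with 5% AlbuMAX II, 2% hematocrit, 1% O2/5% CO2, 37 °C; exposed 48 h to 0.3 μM or DMSO. Fixed in 4% PFA/0.0075% glutaraldehyde, Triton-permeabilized, stained with anti-HA plus Alexa 488 secondary and DAPI; imaged by epifluorescence with DIC.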

[10] = system: Plasmodium falciparum; assay: Inhibition of apicoplast biogenesis in Plasmodium falciparum 3D7 assessed as reduction in apicoplast development, elongation and branching at 0.3 uM measured after 48 hrs by DAPI/TPT staining based epifluorescence microscopic analysis; assay type: functional, organism-based; procedure, shortened: as §3
[11] = system: Plasmodium falciparum; assay: Inhibition of apicoplast development in Plasmodium falciparum 3D7 assessed as delayed death phenotype at 0.3 uM measured during 48 hrs of three cycles of parasite development by SYBR green I based fluorescence assay; assay type: functional, organism-based
Procedure, shortened: (§4)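 3D7 cultures held at 0.3 μM or DMSO across three 48 h cycles, diluted 1/10 each cycle. At 48, 96 and 144 h, aliquots were lysed in SYBR Green I buffer (Tris pH 7.5, EDTA, saponin, Triton X-100) for 1 h at room temperature in the dark. Fluorescence read at 485/538 nm; growth expressed as treated/untreated ratio, n=3, SD.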

[12] = Genotoxicity in human HepG2 cells assessed as induction of alkali labile sites at 28 uM measured after 2 to 72 hrs by alkali comet assay; assay type: cell-based; conditions: hepg2, 28 µM, time 2-72 hrs; procedure, shortened: as §2
[13] = system: Plasmodium falciparum; assay: Antiplasmodial activity against Plasmodium falciparum 3D7 assessed as reduction in parasite development by measuring enriched culture in mid trophozite parasites at 0.3 uM measured after 48 hrs by DAPI/TPT staining based epifluorescence microscopic analysis; assay type: functional, organism-based; procedure, shortened: as §3
[14] = system: Plasmodium falciparum; assay: Inhibition of apicoplast development in hepatic stage of Plasmodium falciparum NF135 infected in human hepatocytes assessed as proportion of schizonts with partial and complete alteration of apicoplast signal at 30 uM incubated for 3 hrs with daily replacement of fresh medium containing compound until day 6 post infection by confocal microscopy; assay type: functional; set-up: scale not given: the % may be the effect or the level left; conditions: time 6 day; procedure, shortened: as §1
[15] = Cytotoxicity against CHO cells assessed as reduction in cell viability measured after 24 hrs by MTT assay; assay type: cell-based, Cricetulus griseus; conditions: chinese hamster
Procedure, shortened: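 CHO cells grown in RPMI with 10% FBS; 5×10³ cells/well, 24 h attachment, then compound dilutions (DMSO <0.5% final) for 24 h at 37 °C. Precipitate check, MTT 0.5 mg/mL 2 h, DMSO solubilization, A570/630. Percent viability against untreated; doxorubicin control; CC50 from dose-response, triplicates, mean of three independent experiments.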

[16] = system: Plasmodium falciparum; assay: Inhibition of apicoplast biogenesis in Plasmodium falciparum 3D7 assessed as loss of apicoplast at 0.3 uM measured after 48 hrs by DAPI/TPT staining based epifluorescence microscopic analysis; assay type: functional, organism-based; procedure, shortened: as §3
[17] = Genotoxicity in human HepG2 cells assessed as induction of DNA strand breaks at 28 uM measured after 2 to 72 hrs by alkali comet assay; assay type: cell-based; conditions: hepg2, 28 µM, time 2-72 hrs; procedure, shortened: as §2
[18] = Toxicity in human hepatocytes assessed as reduction in nuclei number up to 30 uM by microscopic analysis; assay type: cell-based, Hepatocyte
Procedure, shortened: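 Cryopreserved primary human hepatocytes, 80,000 per collagen-coated well in William's E medium, inoculated with 30,000 NF135 sporozoites/well and centrifuged. Serial drug dilutions added with sporozoites, renewed daily until 4% PFA fixation at day 6. Stained with anti-HSP70 and DAPI; hepatocyte nuclei counted across scanned microscopic fields, treated versus control.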

[19] = Genotoxicity in human HepG2 cells assessed as induction of alkali labile sites at 5.6 uM measured after 2 to 72 hrs by alkali comet assay; assay type: cell-based; conditions: hepg2, 5.6 µM, time 2-72 hrs; procedure, shortened: as §2
[20] = system: Plasmodium falciparum; assay: Inhibition of apicoplast development in Plasmodium falciparum 3D7 assessed as reduction in parasite growth at 0.3 uM measured during 48 hrs of first cycle of parasite development by SYBR green I based fluorescence assay; assay type: functional, organism-based; procedure, shortened: as §4
[21] = system: Plasmodium falciparum; assay: Antiplasmodial activity against Plasmodium falciparum 3D7; assay type: functional, organism-based
[22] = Aqueous solubility of the compound assessed as precipitation of the compound at >1.9 uM; assay type: physicochemical; conditions: buffer

Compound | EC50 [1] | selectivity ratio [2] | CC50 at 72 h [3] | solubility [4] | further results
FC(F)(F)c1ccc(Sc2nc3ccccc3nc2C(Cl)(Cl)Cl)cc1 | 0.5 µM | 59.8 | 29.9 µM | Soluble | –
O=C1C(O)=C([C@H]2CC[C@H](c3ccc(Cl)cc3)CC2)C(=O)c2ccccc21 [ATOVAQUONE] | 0.001 µM | – | > 15.6 µM | – | –
Clc1ccc(Sc2nc3ccccc3nc2C(Cl)(Cl)Cl)cc1 | 0.5 µM | 77.2 | – | – | –
COc1ccccc1Sc1nc2ccccc2nc1C(Cl)(Cl)Cl | 0.74 µM | 56.8 | 42.6 µM | Soluble | –
CCN(CC)CCCC(C)Nc1ccnc2cc(Cl)ccc12 (stereo not given) [CHLOROQUINE] | 0.8 µM | – | – | – | –
Clc1ccc(Sc2nc3ccccc3nc2C(Cl)(Cl)Cl)c(Cl)c1 | 0.9 µM | > 34.7 | > 31.2 µM | Soluble | –
ClC(Cl)(Cl)c1nc2ccccc2nc1Sc1ccccc1 | 0.32 µM | 175 | 56 µM | Soluble | inhibition [5]: Active; Activity [6]: Non-Toxic; Activity [7]: Dose-Dependent Effect; CC50 at 48 h [8]: 63.5 µM; Activity [9]: Active; inhibition [10]: Active; Activity [11]: Active; Activity [12]: Non-Toxic; Activity [13]: Active; Activity [14]: 93%; CC50 at 24 h [15]: 58.5 µM; inhibition [16]: Active; Activity [17]: Non-Toxic; Activity [18]: Non-Toxic; Activity [19]: Non-Toxic; Activity [20]: Active
Fc1cccc(Sc2nc3ccccc3nc2C(Cl)(Cl)Cl)c1 | 0.31 µM | 116 | 35.9 µM | Soluble | –
Clc1cccc(Sc2nc3ccccc3nc2C(Cl)(Cl)Cl)c1 | 0.41 µM | 93.4 | 38.3 µM | Soluble | –
Fc1ccccc1Sc1nc2ccccc2nc1C(Cl)(Cl)Cl | 0.32 µM | 127 | 40.5 µM | Soluble | –
c1ccc(Sc2cnc3ccccc3n2)cc1 | > 50 µM | – | > 50 µM | – | –
Oc1cc(Cl)ccc1Oc1ccc(Cl)cc1Cl [TRICLOSAN] | – | – | – | – | EC50 [21]: 1.55 µM
COc1ccc(Sc2nc3ccccc3nc2C(Cl)(Cl)Cl)cc1 | 0.65 µM | > 3 | > 1.9 µM | – | solubility [22]: Insoluble
Cc1nc2ccccc2nc1Sc1ccccc1 | > 50 µM | – | > 25 µM | – | Activity [11]: inactive
C[C@H]1c2cccc(O)c2C(=O)C2=C(O)[C@]3(O)C(=O)C(C(N)=O)=C(O)[C@@H](N(C)C)[C@@H]3[C@@H](O)[C@@H]21 [DOXYCYCLINE] | 6 µM | 3.3 | – | – | –
COc1ccc(Cl)c(Sc2nc3ccccc3nc2C(Cl)(Cl)Cl)c1 | 0.46 µM | 127 | 58.4 µM | Soluble | –
FC(F)(F)c1nc2ccccc2nc1Sc1ccccc1 | > 50 µM | – | > 50 µM | – | –
O=[N+]([O-])c1ccc(Sc2nc3ccccc3nc2C(Cl)(Cl)Cl)cc1 | 0.25 µM | 79.6 | 19.9 µM | Soluble | –
FC(F)(F)Oc1ccc(Sc2nc3ccccc3nc2C(Cl)(Cl)Cl)cc1 | 0.36 µM | 58.3 | 21 µM | Soluble | –
Clc1cccc(Sc2nc3ccccc3nc2C(Cl)(Cl)Cl)c1Cl | 0.31 µM | 112 | 34.6 µM | Soluble | –
Fc1ccc(Sc2nc3ccccc3nc2C(Cl)(Cl)Cl)cc1 | 0.36 µM | 85.6 | 30.8 µM | Soluble | –
Cc1ccc(Sc2nc3ccccc3nc2C(Cl)(Cl)Cl)cc1 | 1.5 µM | 46.5 | 69.7 µM | Soluble | –
ClC(Cl)(Cl)c1nc2ccccc2nc1Sc1ccc(Br)cc1 | 0.46 µM | 93 | 42.2 µM | Soluble | –
Clc1ccccc1Sc1nc2ccccc2nc1C(Cl)(Cl)Cl | 0.5 µM | 73.8 | 36.9 µM | Soluble | –

Reference: ChEMBL document CHEMBL4828728, “Antiplasmodial 2-thiophenoxy-3-trichloromethyl quinoxalines target the apicoplast of Plasmodium falciparum” (Eur J Med Chem, 2021)
